# From ChEMBL document CHEMBL1133503 (J Med Chem, 2000)
# How the values were obtained:
# [1] = Concentration of drug required to reduce V-79 cell survival to 50% of controls in a SRB assay; assay type: functional, cell-based; details: Cricetulus griseus, V79
# Method in brief: (§1)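 V-79 cells (about 7 × 10³ per 100 μL) preincubated 24 h, then exposed to drug for 3 h under oxic conditions. Washed 5× with HBSS and grown 48 h more. Fixed with TCA and stained with SRB. Bound dye dissolved in 10 mM Tris, spotted on TLC and read by video densitometry. IC50 is the mean of triplicates in one experiment. Ratio is IC50 of sulfide over sulfoxide or sulfone.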
# [2] = Relative cytotoxicity is expressed as the ratio of the IC50 values of the corresponding sulfide to sulfoxide or to sulfone; assay type: functional, Cricetulus griseus; method in brief: as §1
# [3] = Hypoxic selectivity expressed as the ratio of IC50 values in air and nitrogen; assay type: functional
# Rattus norvegicus [4] = species on record: Rattus norvegicus; assay: Bioreduction experiment was conducted by incubation of the sulfoxides with rat liver S-9 fractions in aerobic conditions(air without cofactors); assay type: functional
# Method in brief: (§2)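 Rat liver S-9 fraction incubated with sulfoxide at 37 °C for 30 min with shaking. Aerobic vials were left open to air. Anaerobic vials were purged with N2 for 10 min before the compound was injected. Cofactor was NADPH, benzaldehyde, 2-hydroxypyrimidine or acetaldehyde, or none. Controls were boiled S-9 and S-9 without cofactors. For menadione, S-9 was preincubated aerobically with 1 equiv for 30 min, then benzaldehyde was added. Sulfide or sulfone was measured by HPLC or TLC densitometry.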
# Rattus norvegicus [5] = species on record: Rattus norvegicus; assay: Bioreduction experiment was conducted by incubation of the sulfoxides with rat liver S-9 fractions in anaerobic conditions (N2); assay type: functional; method in brief: as §2
# Rattus norvegicus [6] = species on record: Rattus norvegicus; assay: Bioreduction experiment was conducted by incubation of the sulfoxides with rat liver S-9 fractions in anaerobic conditions(N2, menadione); assay type: functional; method in brief: as §2
# Rattus norvegicus [7] = species on record: Rattus norvegicus; assay: Bioreduction experiment was conducted by incubation of the sulfoxides with rat liver S-9 fractions in anaerobic conditions(N2, without cofactors); assay type: functional; method in brief: as §2
# Rattus norvegicus [8] = species on record: Rattus norvegicus; assay: Bioreduction experiment was conducted by incubation of the sulfoxides with rat liver S-9 fractions in aerobic conditions(air, NADPH); assay type: functional; method in brief: as §2
# Rattus norvegicus [9] = species on record: Rattus norvegicus; assay: Bioreduction experiment was conducted by incubation of the sulfoxides with rat liver S-9 fractions in aerobic conditions(air ); assay type: functional; method in brief: as §2
# Rattus norvegicus [10] = species on record: Rattus norvegicus; assay: Bioreduction experiment was conducted by incubation of the sulfoxides with rat liver S-9 fractions in aerobic conditions(air, benzaldehyde); assay type: functional; method in brief: as §2
# Rattus norvegicus [11] = species on record: Rattus norvegicus; assay: Reduction potential (SCE) determined by differential pulse polarography of the sulfoxides […]; assay type: functional
# [12] = Concentration required to reduce cell survival to 10% of controls using V-79 cells in the clonogenic assay, in anaerobic conditions (hypoxic conditions); assay type: functional; details: Cricetulus griseus, V79
# Method in brief: (§3)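 V-79 cells (500 000 per bottle) grown 20 h in MEM with 10% FBS. Hypoxic set gassed 2 h at 37 °C with humidified 95% N2/5% CO2. Drug in ethanol/water or DMF injected through septa. Exposure 3 h under air or hypoxia. Cells trypsinised, counted by trypan blue, 500 plated in triplicate for 6–8 days. Colonies stained with crystal violet, survival relative to solvent control.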
# [13] = Concentration required to reduce cell survival to 10% of controls using V-79 cells in the clonogenic assay, in aerobic conditions; assay type: functional; details: Cricetulus griseus, V79; method in brief: as §3
# Rattus norvegicus [14] = species on record: Rattus norvegicus; assay: Bioreduction experiment was conducted by incubation of the sulfoxides with rat liver S-9 fractions in anaerobic conditions (N2, without cofactors); assay type: functional; design: concentration or dose not given beside the values; method in brief: as §2
# Rattus norvegicus [15] = species on record: Rattus norvegicus; assay: Bioreduction experiment was conducted by incubation of the sulfoxides with rat liver S-9 fractions in anaerobic conditions (N2, benzaldehyde); assay type: functional; design: concentration or dose not given beside the values; method in brief: as §2
# Rattus norvegicus [16] = species on record: Rattus norvegicus; assay: Bioreduction experiment was conducted by incubation of the sulfoxides with rat liver S-9 fractions in anaerobic conditions (N2 2-hydroxypyrimidine); assay type: functional; method in brief: as §2
# [17] = Hypoxia-selective cytotoxicity required to reduce cell survival to 10% of controls using V-79 cells in the clonogenic assay, with N2; assay type: functional; details: Cricetulus griseus, V79; method in brief: as §3
# [18] = Hypoxia-selective cytotoxicity required to reduce cell survival to 10% of controls using V-79 cells in the clonogenic assay, with air; assay type: functional; details: Cricetulus griseus, V79; method in brief: as §3
# Rattus norvegicus [19] = species on record: Rattus norvegicus; assay: Bioreduction experiment was conducted by incubation of the sulfoxides with rat liver S-9 fractions in anaerobic conditions N2); assay type: functional; method in brief: as §2
# Rattus norvegicus [20] = species on record: Rattus norvegicus; assay: Bioreduction experiment was conducted by incubation of the sulfoxides with rat liver S-9 fractions under anaerobic (N2) in the presence of 2-hydroxypyrimidine; assay type: functional
# Method in brief: (§4)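 Rat liver S-9 incubated with sulfoxide for 30 min at 37 °C, in open vials (air) or in vials purged with N2 for 10 min before dosing. Cofactor was NADPH, NADH, benzaldehyde, 2-hydroxypyrimidine or acetaldehyde. Controls were boiled S-9 or no cofactor. Menadione arm: 30 min aerobic preincubation with 1 equiv, then benzaldehyde. Stopped with CH2Cl2. Sulfide quantified by TLC densitometry as % of sulfoxide. Three experiments, same S-9 batch.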
# Rattus norvegicus [21] = species on record: Rattus norvegicus; assay: Bioreduction experiment was conducted by incubation of the sulfoxides with rat liver S-9 fractions under anaerobic (N2) in the presence of NADH; assay type: functional; method in brief: as §4
# Rattus norvegicus [22] = species on record: Rattus norvegicus; assay: Bioreduction experiment was conducted by incubation of the sulfoxides with rat liver S-9 fractions under aerobic(air) in the presence of were NADH; assay type: functional; method in brief: as §4
# Rattus norvegicus [23] = species on record: Rattus norvegicus; assay: Bioreduction experiment was conducted by incubation of the sulfoxides with rat liver S-9 fractions in aerobic conditions (air, control); assay type: functional; method in brief: as §2
# Rattus norvegicus [24] = species on record: Rattus norvegicus; assay: Bioreduction experiment was conducted by incubation of the sulfoxides with rat liver S-9 fractions under anaerobic (N2) with conditions boiled S-9 fractions; assay type: functional; method in brief: as §4
# Rattus norvegicus [25] = species on record: Rattus norvegicus; assay: Bioreduction experiment was conducted by incubation of the sulfoxides with rat liver S-9 fractions under aerobic(air) without cofactors; assay type: functional; method in brief: as §4
# Rattus norvegicus [26] = species on record: Rattus norvegicus; assay: Bioreduction experiment was conducted by incubation of the sulfoxides with rat liver S-9 fractions in aerobic conditions (N2, acetaldehyde); assay type: functional; method in brief: as §2
# Rattus norvegicus [27] = species on record: Rattus norvegicus; assay: Bioreduction experiment was conducted by incubation of the sulfoxides with rat liver S-9 fractions under aerobic(air) with conditions boiled S-9 fractions; assay type: functional; method in brief: as §4
# Rattus norvegicus [28] = species on record: Rattus norvegicus; assay: Bioreduction experiment was conducted by incubation of the sulfoxides with rat liver S-9 fractions in aerobic conditions (N2, NADPH); assay type: functional; method in brief: as §2
# Rattus norvegicus [29] = species on record: Rattus norvegicus; assay: Bioreduction experiment was conducted by incubation of the sulfoxides with rat liver S-9 fractions under aerobic(air) in the presence of benzaldehyde; assay type: functional; method in brief: as §4
# Rattus norvegicus [30] = species on record: Rattus norvegicus; assay: Bioreduction experiment was conducted by incubation of the sulfoxides with rat liver S-9 fractions in aerobic conditions (N2, 2-hydroxypyrimidine); assay type: functional; method in brief: as §2
# Rattus norvegicus [31] = species on record: Rattus norvegicus; assay: Bioreduction experiment was conducted by incubation of the sulfoxides with rat liver S-9 fractions under anaerobic (N2) in the presence of acetaldehyde; assay type: functional; method in brief: as §4
# Rattus norvegicus [32] = species on record: Rattus norvegicus; assay: Bioreduction experiment was conducted by incubation of the sulfoxides with rat liver S-9 fractions in aerobic conditions (N2, menadione); assay type: functional; method in brief: as §2
# Rattus norvegicus [33] = species on record: Rattus norvegicus; assay: Bioreduction experiment was conducted by incubation of the sulfoxides with rat liver S-9 fractions in aerobic conditions (air, benzaldehyde); assay type: functional; method in brief: as §2
# Rattus norvegicus [34] = species on record: Rattus norvegicus; assay: Bioreduction experiment was conducted by incubation of the sulfoxides with rat liver S-9 fractions under anaerobic (N2) without cofactors; assay type: functional; method in brief: as §4
# Rattus norvegicus [35] = species on record: Rattus norvegicus; assay: Bioreduction experiment was conducted by incubation of the sulfoxides with rat liver S-9 fractions in aerobic conditions (air, NADPH); assay type: functional; method in brief: as §2
# Rattus norvegicus [36] = species on record: Rattus norvegicus; assay: Bioreduction experiment was conducted by incubation of the sulfoxides with rat liver S-9 fractions under anaerobic (N2) in the presence of menadione; assay type: functional; method in brief: as §4
# Rattus norvegicus [37] = species on record: Rattus norvegicus; assay: Bioreduction experiment was conducted by incubation of the sulfoxides with rat liver S-9 fractions under anaerobic (N2) in the presence of NADPH; assay type: functional; method in brief: as §4
# Rattus norvegicus [38] = species on record: Rattus norvegicus; assay: Bioreduction experiment was conducted by incubation of the sulfoxides with rat liver S-9 fractions in aerobic conditions (air, without cofactors); assay type: functional; method in brief: as §2
# Rattus norvegicus [39] = species on record: Rattus norvegicus; assay: Bioreduction experiment was conducted by incubation of the sulfoxides with rat liver S-9 fractions under aerobic(air) in the presence of NADPH; assay type: functional; method in brief: as §4
smiles,measurement,setting,value
Cl.O=S(=O)(c1ccc(Nc2c3ccccc3nc3ccccc23)cc1)c1ccc(N(CCCl)CCCl)cc1,IC50,[1],22.2 µM
same,Cytotoxicity,[2],0.09
[O-][S+](c1ccc(N(CCCl)CCCl)cc1)c1ccc(N(CCCl)CCCl)cc1,Selectivity,[3],17
same,Bioreduction,Rattus norvegicus [4],0%
same,Bioreduction,Rattus norvegicus [5],0%
same,Bioreduction,Rattus norvegicus [6],0%
same,Bioreduction,Rattus norvegicus [7],0%
same,Bioreduction,Rattus norvegicus [8],0%
same,Bioreduction,Rattus norvegicus [9],0%
same,Bioreduction,Rattus norvegicus [10],0%
same,E,Rattus norvegicus [11],2.63 -V
same,IC90,[12],184 µM
same,IC90,[13],3090 µM
[O-][s+]1c2ccc(N(CCCl)CCCl)cc2c2cc(N(CCCl)CCCl)ccc21,Bioreduction,Rattus norvegicus [14],0.6%
same,Selectivity,[3],3
same,Bioreduction,Rattus norvegicus [15],0.6%
same,Bioreduction,Rattus norvegicus [5],0%
same,Bioreduction,Rattus norvegicus [16],0.33%
same,E,Rattus norvegicus [11],1.96 -V
same,IC90,[12],1520 µM
same,IC90,[13],4670 µM
O=[N+]([O-])c1ccc([S+]([O-])c2ccc(N(CCCl)CCCl)cc2)cc1 (centres undefined),Selectivity,[3],20
same,IC50,[1],21.9 µM
same,Cytotoxicity,[2],0.1
same,IC90,[17],182 µM
same,IC90,[18],3680 µM
[O-][S+](c1ccccc1)c1ccc(N(CCCl)CCCl)cc1 (centres undefined),Selectivity,[3],11
same,IC90,[12],189 µM
same,IC90,[13],2010 µM
Nc1ccc(S(=O)(=O)c2ccc(N(CCCl)CCCl)cc2)cc1,IC50,[1],26.9 µM
same,Cytotoxicity,[2],0.09
C[S+]([O-])c1ccccc1 (centres undefined) [METHYLPHENYLSULFOXIDE],Bioreduction,Rattus norvegicus [14],0%
same,Bioreduction,Rattus norvegicus [15],10.2%
same,Bioreduction,Rattus norvegicus [19],0%
same,E,Rattus norvegicus [11],2.4 -V
Nc1ccc([S+]([O-])c2ccc(N(CCCl)CCCl)cc2)cc1 (centres undefined),Bioreduction,Rattus norvegicus [20],8.5%
same,Bioreduction,Rattus norvegicus [14],0%
same,Bioreduction,Rattus norvegicus [21],9%
same,Bioreduction,Rattus norvegicus [22],9.75%
same,Bioreduction,Rattus norvegicus [23],0%
same,Selectivity,[3],15
same,Bioreduction,Rattus norvegicus [24],0%
same,Bioreduction,Rattus norvegicus [15],5%
same,IC50,[1],30 µM
same,Bioreduction,Rattus norvegicus [25],1.14%
same,Bioreduction,Rattus norvegicus [26],4.42%
same,Bioreduction,Rattus norvegicus [27],0%
same,Cytotoxicity,[2],0.08
same,IC90,[17],185 µM
same,Bioreduction,Rattus norvegicus [28],0.37%
same,Bioreduction,Rattus norvegicus [19],0%
same,Bioreduction,Rattus norvegicus [29],1.05%
same,Bioreduction,Rattus norvegicus [30],4.5%
same,Bioreduction,Rattus norvegicus [31],12.92%
same,Bioreduction,Rattus norvegicus [32],0%
same,Bioreduction,Rattus norvegicus [33],0%
same,Bioreduction,Rattus norvegicus [34],1.75%
same,Bioreduction,Rattus norvegicus [35],0 nmol/mg
same,Bioreduction,Rattus norvegicus [36],1.6%
same,Bioreduction,Rattus norvegicus [37],42.1%
same,Bioreduction,Rattus norvegicus [38],0%
same,E,Rattus norvegicus [11],2.55 -V
same,IC90,[18],2800 µM
same,Bioreduction,Rattus norvegicus [39],16%
